From ChEMBL document CHEMBL3259714, “Pyrazolo[4,3-e][1,2,4]triazine sulfonamides as carbonic anhydrase inhibitors with antitumor activity” (Bioorg Med Chem, 2014) come the findings set out here.

For the first experiment, the system named is MCF7. The experiment can be described thus: Cytostatic activity against human MCF7 cells assessed as inhibition of DNA synthesis after 24 hrs by [3H]thymidine incorporation assay. The experiment is classed as functional, cell-based. The essentials:
(§1)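 Cells kept in DMEM with 10% FBS and penicillin/streptomycin at 37 °C. Seeded in 6-well plates and grown to about 80% confluency, in DMEM without phenol red with 10% CPSR1. Exposed to a range of concentrations plus 0.5 μCi [³H]-thymidine for 24 h at 37 °C. Cells trypsinized and washed with cold PBS until wash dpm matched the reagent control. Uptake counted by liquid scintillation as dpm/well. IC50 is mean ± S.D. of four independent experiments.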
Background: Incorporation of labelled thymidine or its analogues reports DNA synthesis.
Turning to `Cc1nn(C)c2nnc(Nc3ccc(S(=O)(=O)NCCN4CCOCC4)cc3)nc12`, the inhibition result was “Dose-dependent effect”.

As to `Cc1nn(C)c2nnc(Nc3ccc(S(=O)(=O)N4CCCCC4)cc3)nc12`, the inhibition result was “Dose-dependent effect”.

Take `Cc1nn(C)c2nnc(Nc3ccc(S(=O)(=O)NCCO)cc3)nc12`: the inhibition entry was “Dose-dependent effect”.

Regarding `Cc1nn(C)c2nnc(Nc3ccc(S(=O)(=O)N4CCNCC4)cc3)nc12`, the inhibition entry was “Dose-dependent effect”.

The next experiment relates to MDA-MB-231. The experiment can be described thus: Cytostatic activity against human MDA-MB-231 cells assessed as inhibition of DNA synthesis after 24 hrs by [3H]thymidine incorporation assay. The format is functional, cell-based. In short, it runs like this:
as §1
Regarding `Cc1nn(C)c2nnc(Nc3ccc(S(=O)(=O)NCCN4CCOCC4)cc3)nc12`, the inhibition entry was “Dose-dependent effect”.

Regarding `Cc1nn(C)c2nnc(Nc3ccc(S(=O)(=O)N4CCCCC4)cc3)nc12`, the inhibition result was “Dose-dependent effect”.

On to `Cc1nn(C)c2nnc(Nc3ccc(S(=O)(=O)NCCO)cc3)nc12`, for which the inhibition entry was “Dose-dependent effect”.

Turning to `Cc1nn(C)c2nnc(Nc3ccc(S(=O)(=O)N4CCNCC4)cc3)nc12`, the inhibition entry was “Dose-dependent effect”.

Another experiment deals with MCF7. In words: Inhibition of collagen synthesis in human MCF7 cells assessed as 5-[3H]-proline incorporation into proteins susceptible to action of bacterial collagenase after 24 hrs. The experiment is classed as functional, cell-based. In short, it runs like this:
(§2)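 Cells labelled 24 h in growth medium with 5-[³H]proline (5 μCi/mL, 28 Ci/mmol) at a range of compound concentrations. Collagen share of incorporated label found by digesting proteins with purified Clostridium histolyticum collagenase (Peterkofsky method). Cell and medium fractions combined. IC50 is the mean ± S.D. of three independent experiments run in duplicate.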
For the compound `Cc1nn(C)c2nnc(Nc3ccc(S(=O)(=O)NCCN4CCOCC4)cc3)nc12`, the IC50 (as a rule, the concentration needed to halve the response being measured) was found to be 140 µM.

As to `Cc1nn(C)c2nnc(Nc3ccc(S(=O)(=O)N4CCCCC4)cc3)nc12`, the concentration for half-maximal inhibition (IC50) is 163 µM.

For the compound `Cc1nn(C)c2nnc(Nc3ccc(S(=O)(=O)NCCO)cc3)nc12`, the IC50 is more than 200 µM.

`Cc1nn(C)c2nnc(Nc3ccc(S(=O)(=O)N4CCNCC4)cc3)nc12`: the 50% inhibitory concentration (IC50) was found to be 175 µM.

A further experiment concerns MDA-MB-231. In words: Inhibition of collagen synthesis in human MDA-MB-231 cells assessed as 5-[3H]-proline incorporation into proteins susceptible to action of bacterial collagenase after 24 hrs. The experiment is classed as functional, cell-based. In short, it runs like this:
as §2
For `Cc1nn(C)c2nnc(Nc3ccc(S(=O)(=O)NCCN4CCOCC4)cc3)nc12`, the IC50 turned out to be 137 µM.

On to `Cc1nn(C)c2nnc(Nc3ccc(S(=O)(=O)N4CCCCC4)cc3)nc12`, for which the IC50 came out at 145 µM.

Consider `Cc1nn(C)c2nnc(Nc3ccc(S(=O)(=O)NCCO)cc3)nc12`, for which the IC50 was more than 200 µM.

Consider `Cc1nn(C)c2nnc(Nc3ccc(S(=O)(=O)N4CCNCC4)cc3)nc12`, for which the IC50 worked out at 180 µM.

In a further experiment the target is Carbonic anhydrase 1 (Homo sapiens, UniProt P00915). The experiment can be described thus: Inhibition of human carbonic anhydrase 1-mediated CO2 hydration preincubated for 15 mins by stopped-flow assay.
Sequence of Carbonic anhydrase 1 (P00915 whole entry): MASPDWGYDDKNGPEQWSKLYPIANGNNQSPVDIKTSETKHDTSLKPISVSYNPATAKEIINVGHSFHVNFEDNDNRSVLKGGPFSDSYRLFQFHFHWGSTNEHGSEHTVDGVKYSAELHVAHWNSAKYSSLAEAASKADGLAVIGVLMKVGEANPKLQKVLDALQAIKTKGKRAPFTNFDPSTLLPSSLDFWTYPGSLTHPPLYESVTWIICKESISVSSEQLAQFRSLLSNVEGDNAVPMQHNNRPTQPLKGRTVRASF
As for `Cc1nn(C)c2nnc(Nc3ccc(S(=O)(=O)NCCN4CCOCC4)cc3)nc12`, the Ki (usually a measure of affinity in units of concentration, obtained from inhibition or displacement) is more than 50 µM.

In turn, `Cc1nn(C)c2nnc(Nc3ccc(S(=O)(=O)N4CCCCC4)cc3)nc12` came in with a Ki of more than 50 µM.

In turn, `Cc1nn(C)c2nnc(Nc3ccc(S(=O)(=O)NCCO)cc3)nc12` yielded an inhibitory constant (Ki) of more than 50 µM.

In turn, `Cc1nn(C)c2nnc(Nc3ccc(S(=O)(=O)N4CCNCC4)cc3)nc12` had an inhibitory constant (Ki) of more than 50 µM.

A further experiment has as its target Carbonic anhydrase 2 (Homo sapiens, UniProt P00918). The experiment can be described thus: Inhibition of human carbonic anhydrase 2-mediated CO2 hydration preincubated for 15 mins by stopped-flow assay.
The compound `Cc1nn(C)c2nnc(Nc3ccc(S(=O)(=O)NCCN4CCOCC4)cc3)nc12` came in with an inhibition constant (Ki) of 719 nM.

`Cc1nn(C)c2nnc(Nc3ccc(S(=O)(=O)N4CCCCC4)cc3)nc12` returned a Ki of 492 nM.

As to `Cc1nn(C)c2nnc(Nc3ccc(S(=O)(=O)NCCO)cc3)nc12`, the affinity, expressed as Ki, was 772 nM.

The compound `Cc1nn(C)c2nnc(Nc3ccc(S(=O)(=O)N4CCNCC4)cc3)nc12` displayed a Ki of 703 nM.

The next experiment addresses Carbonic anhydrase 9 (Homo sapiens, UniProt Q16790). In words: Inhibition of human carbonic anhydrase 9-mediated CO2 hydration preincubated for 15 mins by stopped-flow assay.
Turning to `Cc1nn(C)c2nnc(Nc3ccc(S(=O)(=O)NCCN4CCOCC4)cc3)nc12`, the affinity, expressed as Ki, was 824 nM.

For the compound `Cc1nn(C)c2nnc(Nc3ccc(S(=O)(=O)N4CCCCC4)cc3)nc12`, the Ki was more than 50000 nM.

For the compound `Cc1nn(C)c2nnc(Nc3ccc(S(=O)(=O)NCCO)cc3)nc12`, the Ki came to 26.5 nM.

In turn, `Cc1nn(C)c2nnc(Nc3ccc(S(=O)(=O)N4CCNCC4)cc3)nc12` had an inhibition constant Ki of more than 50000 nM.

In another experiment the target is Carbonic anhydrase 12 (Homo sapiens, UniProt O43570). The experiment can be described thus: Inhibition of human carbonic anhydrase 12-mediated CO2 hydration preincubated for 15 mins by stopped-flow assay.
Sequence of Carbonic anhydrase 12 (O43570 whole entry): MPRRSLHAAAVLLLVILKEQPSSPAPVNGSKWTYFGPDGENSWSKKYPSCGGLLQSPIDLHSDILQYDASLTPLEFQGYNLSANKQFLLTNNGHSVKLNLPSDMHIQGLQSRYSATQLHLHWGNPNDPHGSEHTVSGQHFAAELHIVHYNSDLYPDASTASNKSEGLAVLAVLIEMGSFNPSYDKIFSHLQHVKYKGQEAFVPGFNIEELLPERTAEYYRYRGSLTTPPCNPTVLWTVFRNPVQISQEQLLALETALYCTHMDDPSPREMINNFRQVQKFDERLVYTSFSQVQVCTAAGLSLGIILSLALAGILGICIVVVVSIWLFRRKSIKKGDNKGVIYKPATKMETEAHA
Regarding `Cc1nn(C)c2nnc(Nc3ccc(S(=O)(=O)NCCN4CCOCC4)cc3)nc12`, the inhibitory constant (Ki) was 6.2 nM.

For the compound `Cc1nn(C)c2nnc(Nc3ccc(S(=O)(=O)N4CCCCC4)cc3)nc12`, the inhibition constant Ki was 6.2 nM.

Regarding `Cc1nn(C)c2nnc(Nc3ccc(S(=O)(=O)NCCO)cc3)nc12`, the inhibitory constant (Ki) worked out at 7.5 nM.

`Cc1nn(C)c2nnc(Nc3ccc(S(=O)(=O)N4CCNCC4)cc3)nc12` had a Ki of 5.7 nM.
